From ChEMBL document CHEMBL5038617, “1,2,4-Triazole-3-thione compounds with a 4-ethyl alkyl/aryl sulfide substituent are broad-spectrum metallo-β-lactamase inhibitors with re-sensitization activity” (Eur J Med Chem, 2021)

Legend:
[1] = system: Bacteria; experiment: Inhibition of bacterial Metallo-beta-lactamase IMP-1 (unknown origin) assessed as substrate hydrolysis at 100 uM using meropenem as substrate by UV-visible spectrometry analysis
How it was run: (§1)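 Purified MBL enzyme at 1–70 nM final, in 50 mM HEPES pH 7.5 at 30 °C with 0.5% DMSO. Reporter substrate 150 µM imipenem or meropenem; hydrolysis read at 300 nm. […] Ki measured when inhibition exceeded 75%, by competitive-model v0/vi vs [I] slope or Dixon plot. Some runs used 10 min enzyme–inhibitor preincubation. Triplicate.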

[2] = system: Bacteria; experiment: Inhibition of bacterial New Delhi metallo-beta-lactamase 1 (unknown origin) assessed as substrate hydrolysis at 100 uM using meropenem as substrate by UV-visible spectrometry analysis; how it was run: as §1
[3] = Inhibition of bacterial Metallo-beta-lactamase VIM-1 (unknown origin) assessed as substrate hydrolysis using meropenem as substrate by UV-visible spectrometry analysis; parameters: species or system Bacteria; how it was run: as §1
[4] = Inhibition of bacterial Metallo-beta-lactamase VIM-4 (unknown origin) assessed as substrate hydrolysis using meropenem as substrate by UV-visible spectrometry analysis; parameters: species or system Bacteria; how it was run: as §1
[5] = system: Klebsiella pneumoniae; experiment: Synergistic antibacterial activity against Klebsiella pneumonia 7023 clinical isolate strain producing Metallo-beta-lactamase VIM-1 assessed as meropenem MIC in presence of meropenem incubated for 24 hrs by broth microdilution method; format: functional
How it was run: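 CLSI broth microdilution in Mueller-Hinton broth with 5 × 10^4 CFU/well. Meropenem two-fold serial dilutions tested with and without inhibitor fixed at 32 µg/mL, inhibitor added before antibiotic. DMSO ≤1%. […] Growth controls included. Triplicate.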

[6] = system: Klebsiella pneumoniae; experiment: Synergistic antibacterial activity against Klebsiella pneumonia VA 416/02 clinical isolate strain producing Metallo-beta-lactamase VIM-4 assessed as meropenem MIC in presence of meropenem incubated for 24 hrs by broth microdilution method; settings: VA 416/02, 24 h
[7] = Inhibition of bacterial Metallo-beta-lactamase VIM-2 (unknown origin) assessed as substrate hydrolysis using meropenem as substrate by UV-visible spectrometry analysis; parameters: species or system Bacteria; how it was run: as §1
[8] = system: Bacteria; experiment: Inhibition of bacterial Metallo-beta-lactamase VIM-2 (unknown origin) assessed as substrate hydrolysis at 25 uM using meropenem as substrate by UV-visible spectrometry analysis; how it was run: as §1
[9] = system: Bacteria; experiment: Inhibition of bacterial Metallo-beta-lactamase IMP-1 (unknown origin) assessed as substrate hydrolysis at 25 uM using meropenem as substrate by UV-visible spectrometry analysis; how it was run: as §1
[10] = system: Bacteria; experiment: Inhibition of bacterial Metallo-beta-lactamase VIM-2 (unknown origin) assessed as substrate hydrolysis at 100 uM using meropenem as substrate by UV-visible spectrometry analysis; how it was run: as §1
[11] = system: Bacteria; experiment: Inhibition of bacterial Metallo-beta-lactamase VIM-4 (unknown origin) assessed as substrate hydrolysis at 100 uM using meropenem as substrate by UV-visible spectrometry analysis; how it was run: as §1
[12] = system: Bacteria; experiment: Inhibition of bacterial Metallo-beta-lactamase VIM-1 (unknown origin) assessed as substrate hydrolysis at 100 uM using meropenem as substrate by UV-visible spectrometry analysis; how it was run: as §1
[13] = system: HeLa; experiment: Cytotoxicity against human HeLa cells assessed as LDH release measured after 24 hrs by CytoTox96 nonradioactive assay; format: functional, cell-based
How it was run: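 HeLa cells (20,000/well) incubated 24 h at 37 °C, 5% CO2 in DMEM with 10% FBS, 4.5 mg/mL glucose and 2 mM L-glutamine, with compound up to 250 µM. LDH release measured. Medium-only control and Triton X-100 maximum-release control included. % cytotoxicity = 100 × sample/maximum release. IC50 taken as 50% cytotoxicity.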

[14] = Inhibition of bacterial New Delhi metallo-beta-lactamase 1 (unknown origin) assessed as substrate hydrolysis using meropenem as substrate by UV-visible spectrometry analysis; parameters: species or system Bacteria; how it was run: as §1
[15] = Cytotoxicity against human PBMC cells assessed as cell viability measured after 24 hrs by flowcytometry method; format: toxicity, cell-based; settings: for IC50 at 24 h: human, PBMC cells
How it was run: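 PBMC from four individual donors were isolated by density centrifugation, frozen, thawed and resuspended at 1.10e6/mL in RPMI with 10% FBS. Compound added from 20 mM DMSO stock by serial dilution in RPMI; final concentrations 500–7.8 µM, in duplicate. After 24 h, live cells counted by flow cytometry using FSC/SSC gating. IC50 calculated for each donor.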

[16] = system: A549; experiment: Cytotoxicity against human A549 cells assessed as cell viability measured after 48 hrs by RealTime-glo MT assay; format: functional, cell-based; settings: A549, 48 h
How it was run: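 A549 cells incubated up to 48 h in DMEM with varying compound concentrations. Viable cell number read by bioluminescent real-time viability assay (NanoLuc luciferase with cell-permeant prosubstrate). Viability expressed relative to DMSO-only control culture, and IC50 derived.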

[17] = Inhibition of bacterial Metallo-beta-lactamase IMP-1 (unknown origin) assessed as substrate hydrolysis using meropenem as substrate by UV-visible spectrometry analysis; parameters: species or system Bacteria; how it was run: as §1
[18] = system: Bacteria; experiment: Inhibition of bacterial Metallo-beta-lactamase VIM-4 (unknown origin) assessed as substrate hydrolysis at 25 uM using meropenem as substrate by UV-visible spectrometry analysis; how it was run: as §1
[19] = system: Bacteria; experiment: Inhibition of bacterial Metallo-beta-lactamase VIM-1 (unknown origin) assessed as substrate hydrolysis at 25 uM using meropenem as substrate by UV-visible spectrometry analysis; how it was run: as §1

Structure (SMILES)	inhibition [1]	inhibition [2]	Ki [3]	Ki [4]	MIC [5]	MIC [6]	Ki [7]	Ki [14]	Ki [17]	also measured
O=C(O)C(SCCn1c(-c2ccccc2)n[nH]c1=S)c1ccccc1 (stereo not drawn)	30%	40%	1650 nM	210 nM	4 µg/mL	2 µg/mL	190 nM	–	–	–
S=c1[nH]nc(-c2cccc(-c3ccccc3)c2)n1CCSCc1ccccc1	–	< 30%	–	890 nM	16 µg/mL	16 µg/mL	–	–	–	inhibition [8]: < 15%; inhibition [9]: 21%
S=c1[nH]nc(-c2ccccc2)n1CCSc1cccc2ccccc12	< 30%	< 30%	480 nM	250 nM	8 µg/mL	16 µg/mL	1000 nM	–	–	–
Cc1nnc(SCCn2c(-c3ccccc3)n[nH]c2=S)s1	< 30%	< 30%	2170 nM	2950 nM	2 µg/mL	2 µg/mL	–	–	–	inhibition [10]: 56%
S=c1[nH]nc(-c2ccccc2)n1CCSc1nc2ccccc2s1	47%	< 30%	–	–	–	–	–	–	–	inhibition [11]: 44%; inhibition [12]: < 30%; inhibition [10]: 30%
O=[N+]([O-])c1ccc(O)c(CSCCn2c(-c3ccccc3)n[nH]c2=S)c1	62%	–	580 nM	250 nM	1 µg/mL	4 µg/mL	210 nM	11900 nM	–	IC50 [13]: > 250000 nM; IC50 at 24 h [15]: > 500000 nM; IC50 [16]: 125000 nM
S=c1[nH]nc(-c2ccccc2)n1CCSCCc1ccccc1	–	–	460 nM	430 nM	2 µg/mL	1 µg/mL	1760 nM	21100 nM	17700 nM	–
S=c1[nH]nc(-c2ccccc2)n1CCOCc1ccccc1	42%	33%	1020 nM	2060 nM	4 µg/mL	2 µg/mL	3160 nM	–	–	–
O=[N+]([O-])c1ccccc1CSCCn1c(-c2ccccc2)n[nH]c1=S	72%	–	480 nM	560 nM	2 µg/mL	1 µg/mL	570 nM	13200 nM	19000 nM	–
Cc1ccccc1-c1n[nH]c(=S)n1CCSCc1ccccc1	–	–	400 nM	500 nM	4 µg/mL	2 µg/mL	800 nM	13000 nM	44000 nM	IC50 [13]: 121000 nM
Fc1ccc(CSCCn2c(-c3ccccc3)n[nH]c2=S)cc1	–	–	2220 nM	1110 nM	8 µg/mL	2 µg/mL	830 nM	15100 nM	9660 nM	–
O=C(O)CCSCCn1c(-c2ccccc2)n[nH]c1=S	67%	59%	1990 nM	1980 nM	2 µg/mL	1 µg/mL	1910 nM	–	–	–
COc1ccc(O)c(-c2n[nH]c(=S)n2CCSCc2ccccc2)c1	63%	46%	180 nM	600 nM	2 µg/mL	2 µg/mL	1650 nM	–	–	–
S=c1[nH]nc(-c2ccccc2)n1CCSc1ccccc1	–	–	1260 nM	540 nM	1 µg/mL	1 µg/mL	1570 nM	11000 nM	3350 nM	–
Nc1ccccc1SCCn1c(-c2ccccc2)n[nH]c1=S	–	–	470 nM	410 nM	4 µg/mL	2 µg/mL	1150 nM	16300 nM	22200 nM	–
S=c1[nH]nc(-c2ccc(-c3ccccc3)cc2)n1CCSCc1ccccc1	60%	< 30%	–	–	–	–	–	–	–	inhibition [18]: < 15%; inhibition [19]: < 15%; inhibition [10]: < 30%
S=c1[nH]nc(-c2ccccc2-c2ccccc2)n1CCSCc1ccccc1	35%	< 30%	–	–	–	–	–	–	–	inhibition [10]: < 30%
O=C(O)C(CSCCn1c(-c2cccc(-c3ccccc3)c2)n[nH]c1=S)c1ccccc1 (stereo not drawn)	56%	–	1390 nM	210 nM	4 µg/mL	2 µg/mL	370 nM	20300 nM	–	–
O=[N+]([O-])c1ccc(CSCCn2c(-c3ccccc3)n[nH]c2=S)cc1	–	–	430 nM	880 nM	2 µg/mL	1 µg/mL	1290 nM	11100 nM	3630 nM	–
O=C(O)C(CSCCn1c(-c2ccccc2)n[nH]c1=S)c1ccccc1 (stereo not drawn)	–	–	480 nM	220 nM	2 µg/mL	4 µg/mL	600 nM	6000 nM	35000 nM	IC50 [13]: > 250000 nM
S=c1[nH]nc(-c2ccccc2)n1CCCSc1ccccc1	46%	42%	2980 nM	4850 nM	2 µg/mL	1 µg/mL	1350 nM	–	–	–
O=C(O)CSCCn1c(-c2ccccc2)n[nH]c1=S	< 30%	40%	2360 nM	710 nM	2 µg/mL	4 µg/mL	810 nM	–	–	–
Fc1ccc(CSCCn2c(-c3ccccc3)n[nH]c2=S)c(F)c1	–	–	1330 nM	1180 nM	2 µg/mL	1 µg/mL	940 nM	12000 nM	8670 nM	–
S=c1[nH]nc(-c2ccccc2)n1CCSc1nc(-c2ccccc2)n[nH]1	32%	< 30%	–	–	–	–	–	–	–	inhibition [11]: 52%; inhibition [12]: < 30%; inhibition [10]: 44%
Cn1cccc1-c1n[nH]c(=S)n1CCSCc1ccccc1	–	75%	230 nM	250 nM	2 µg/mL	1 µg/mL	340 nM	28000 nM	9040 nM	IC50 [13]: > 250000 nM; IC50 ([15]; pbmc): Non-Toxic; IC50 [16]: > 250000 nM
S=c1[nH]nc(-c2ccc(OCc3ccccc3)cc2)n1CCSCc1ccccc1	60%	< 30%	2240 nM	1040 nM	–	–	–	–	–	inhibition [10]: < 30%
S=c1[nH]nc(Cc2ccc3ccccc3c2)n1CCSCc1ccccc1	70%	< 30%	–	–	–	–	–	–	–	inhibition [18]: 23%; inhibition [19]: < 15%; inhibition [10]: < 30%
FC(F)(F)c1cc(SCCn2c(-c3ccccc3)n[nH]c2=S)c2ccccc2n1	< 30%	–	–	–	–	–	–	12900 nM	–	inhibition [11]: < 30%; inhibition [12]: 37%; inhibition [10]: < 30%
Fc1ccccc1CSCCn1c(-c2ccccc2)n[nH]c1=S	–	–	590 nM	320 nM	1 µg/mL	2 µg/mL	280 nM	11900 nM	12100 nM	IC50 [13]: 165000 nM; IC50 at 24 h [15]: 175000 nM
